Test [1] is described as follows: Binding affinity to 5'-biotin-labeled GCTAGTC-CAGGCTTTTGCCTGGACTAGC-3' DNA (unknown origin) by surface plasmon resonance assay. An outline of the steps: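 Biacore SPR at 25 °C. Biotinylated hairpin DNA is captured on a streptavidin SA chip. Polyamides are diluted from 4 mM DMSO stocks into HBS-EP (10 mM HEPES […], 0.15 M NaCl, 3 mM EDTA, 0.005% P20) with 0.1% DMSO, which is also the running buffer. Samples are injected at 5 μL/min over 6.25 nM–4 μM. Regeneration uses running buffer or 10 mM glycine-HCl, pH 1.5. KD is obtained by model fitting.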
In general terms: SPR reads the build-up and loss of mass on a sensor chip optically.

Test [2] in a line: Binding affinity to 5'-CCGAGTCCATACG-3' DNA (unknown origin) assessed as increase in fluorescence intensity at 200 nM by florescence assay relative to control. In a few lines:
(§1)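 Steady-state fluorescence of 200 nM pyrene conjugates mixed with target oligonucleotide duplex in 5 mM Na phosphate buffer, pH 7.0, 1% v/v DMF. Excitation at 345 nm, emission read at 386 nm. Measured at room temperature without oxygen removal. Intensity is compared with that of the conjugate alone.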

Test [3] can be described thus: Binding affinity to 5'-CGTATGGACTCGG-3' DNA (unknown origin) assessed as increase in fluorescence intensity at 200 nM by florescence assay relative to control. An outline of the steps: as §1

Take `CN(C)CCCNC(=O)CCNC(=O)c1cc(NC(=O)c2cc(NC(=O)c3cc(NC(=O)c4nc(NC(=O)CCCNC(=O)c5cc(NC(=O)c6cc(NC(=O)c7nc(NC(=O)c8nc(NC(=O)CCNC(=O)CCCc9ccc%10ccc%11cccc%12ccc9c%10c%11%12)cn8C)cn7C)cn6C)cn5C)cn4C)cn3C)cn2C)cn1C`: the Kd in test [1] was greater than 10000 nM. The fold change (FC) in test [2] and in test [3] was 3 throughout.
`CC(=O)Nc1cn(C)c(C(=O)Nc2cn(C)c(C(=O)Nc3cc(C(=O)Nc4cc(C(=O)NCC[C@@H](NC(=O)CCCc5ccc6ccc7cccc8ccc5c6c78)C(=O)Nc5cn(C)c(C(=O)Nc6cc(C(=O)Nc7cc(C(=O)Nc8cc(C(=O)NCCC(=O)NCCCN(C)C)n(C)c8)n(C)c7)n(C)c6)n5)n(C)c4)n(C)c3)n2)n1`: the Kd in test [1] amounted to 1740 nM. The fold change (FC) in test [2] and in test [3] was 7 in each case.
`CC(=O)Nc1cn(C)c(C(=O)Nc2cn(C)c(C(=O)Nc3cc(C(=O)Nc4cc(C(=O)NCC[C@@H](NC(=O)CCNC(=O)CCCc5ccc6ccc7cccc8ccc5c6c78)C(=O)Nc5cn(C)c(C(=O)Nc6cc(C(=O)Nc7cc(C(=O)Nc8cc(C(=O)NCCC(=O)NCCCN(C)C)n(C)c8)n(C)c7)n(C)c6)n5)n(C)c4)n(C)c3)n2)n1` registered a Kd in test [1] of 17.3 nM. The fold change (FC) in test [2] and in test [3] was 4 throughout.
Consider `CN(C)CCCNC(=O)CCNC(=O)c1cc(NC(=O)c2cc(NC(=O)c3cc(NC(=O)c4nc(NC(=O)CCCNC(=O)c5cc(NC(=O)c6cc(NC(=O)c7nc(NC(=O)c8nc(NC(=O)CCNC(=O)CCNC(=O)CCCc9ccc%10ccc%11cccc%12ccc9c%10c%11%12)cn8C)cn7C)cn6C)cn5C)cn4C)cn3C)cn2C)cn1C`, for which the Kd in test [1] was greater than 10000 nM. Further, the fold change (FC) in test [2] and in test [3] was 3 each time.

The term Kd denotes a measure of binding affinity in units of concentration.

Values taken from ChEMBL document CHEMBL2311272, “Design of a new fluorescent probe: pyrrole/imidazole hairpin polyamides with pyrene conjugation at their γ-turn” (Bioorg Med Chem, 2013).
